Assay results published in the M2OR odorant receptor database.

Legend:
Conditions in all cases: stereoisomer not certain
[1] = target: T1, UniProt E9PVX1
T1 sequence (whole entry): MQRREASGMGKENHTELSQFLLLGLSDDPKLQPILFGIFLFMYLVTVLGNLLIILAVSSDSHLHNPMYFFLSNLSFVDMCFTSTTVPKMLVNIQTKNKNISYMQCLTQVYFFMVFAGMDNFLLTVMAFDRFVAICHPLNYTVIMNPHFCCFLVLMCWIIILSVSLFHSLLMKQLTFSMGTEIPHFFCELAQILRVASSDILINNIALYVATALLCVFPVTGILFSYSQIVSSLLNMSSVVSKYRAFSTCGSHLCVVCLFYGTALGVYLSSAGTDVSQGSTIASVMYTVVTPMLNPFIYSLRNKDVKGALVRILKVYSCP
How it was run: (§1)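 Each entry records the cell line, G-protein, co-transfected protein and tags used. Methods varied with the source, often transient luciferase assays in mammalian cell lines. A receptor–molecule pair is called responsive (active) if the original authors judged its signal statistically different from baseline and non-responsive (inactive) otherwise.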

[2] = target: T2, UniProt E9PZ66
T2 sequence (whole entry): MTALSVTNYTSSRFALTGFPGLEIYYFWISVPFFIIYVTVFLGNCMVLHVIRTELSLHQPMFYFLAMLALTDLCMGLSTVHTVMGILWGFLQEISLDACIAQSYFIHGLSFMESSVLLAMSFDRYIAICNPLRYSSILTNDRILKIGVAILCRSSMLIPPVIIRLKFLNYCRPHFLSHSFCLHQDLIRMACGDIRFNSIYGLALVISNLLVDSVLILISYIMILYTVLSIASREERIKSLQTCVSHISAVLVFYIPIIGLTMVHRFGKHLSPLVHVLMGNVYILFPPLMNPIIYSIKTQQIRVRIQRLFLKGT
How it was run: as §1

[3] = target: T3, UniProt E9Q4X7
T3 sequence (whole entry): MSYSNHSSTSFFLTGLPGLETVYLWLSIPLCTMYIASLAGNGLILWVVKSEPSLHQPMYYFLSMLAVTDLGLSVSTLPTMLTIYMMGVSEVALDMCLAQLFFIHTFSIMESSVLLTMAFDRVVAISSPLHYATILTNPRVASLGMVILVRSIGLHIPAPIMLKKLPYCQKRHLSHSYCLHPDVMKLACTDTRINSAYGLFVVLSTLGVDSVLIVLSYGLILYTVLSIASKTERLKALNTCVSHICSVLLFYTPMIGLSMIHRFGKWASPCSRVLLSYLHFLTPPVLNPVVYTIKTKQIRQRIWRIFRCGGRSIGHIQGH
How it was run: as §1

[4] = target: T4, UniProt E9Q546
T4 sequence (whole entry): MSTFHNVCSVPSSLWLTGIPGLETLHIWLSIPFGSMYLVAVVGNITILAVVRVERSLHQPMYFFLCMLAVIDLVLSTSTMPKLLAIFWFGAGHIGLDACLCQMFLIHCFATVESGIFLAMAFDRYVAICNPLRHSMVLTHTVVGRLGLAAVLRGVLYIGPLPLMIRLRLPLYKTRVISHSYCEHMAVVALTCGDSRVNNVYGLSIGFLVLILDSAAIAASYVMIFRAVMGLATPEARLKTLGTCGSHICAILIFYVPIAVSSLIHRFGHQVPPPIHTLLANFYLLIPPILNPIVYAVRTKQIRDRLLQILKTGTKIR
How it was run: as §1

[5] = target: T5, UniProt E9Q6Z7
T5 sequence (whole entry): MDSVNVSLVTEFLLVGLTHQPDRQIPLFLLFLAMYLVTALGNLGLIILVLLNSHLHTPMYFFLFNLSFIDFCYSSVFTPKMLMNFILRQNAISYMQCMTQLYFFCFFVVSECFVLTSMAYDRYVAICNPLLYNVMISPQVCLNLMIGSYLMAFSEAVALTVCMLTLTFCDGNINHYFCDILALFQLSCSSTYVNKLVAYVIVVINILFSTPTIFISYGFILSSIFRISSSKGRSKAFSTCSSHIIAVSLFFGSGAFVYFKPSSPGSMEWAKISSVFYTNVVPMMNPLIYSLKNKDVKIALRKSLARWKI
How it was run: as §1

[6] = target: T6, UniProt L7MU75
T6 sequence (whole entry): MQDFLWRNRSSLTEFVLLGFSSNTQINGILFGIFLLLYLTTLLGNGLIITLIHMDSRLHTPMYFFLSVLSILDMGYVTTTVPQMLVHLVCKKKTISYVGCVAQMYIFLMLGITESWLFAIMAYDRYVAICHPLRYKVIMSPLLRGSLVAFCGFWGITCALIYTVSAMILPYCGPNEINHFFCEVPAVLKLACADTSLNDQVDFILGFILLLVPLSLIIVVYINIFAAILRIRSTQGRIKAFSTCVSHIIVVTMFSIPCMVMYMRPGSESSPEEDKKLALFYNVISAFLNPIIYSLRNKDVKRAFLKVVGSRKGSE
How it was run: as §1

[7] = target: T7, UniProt L7N210
T7 sequence (whole entry): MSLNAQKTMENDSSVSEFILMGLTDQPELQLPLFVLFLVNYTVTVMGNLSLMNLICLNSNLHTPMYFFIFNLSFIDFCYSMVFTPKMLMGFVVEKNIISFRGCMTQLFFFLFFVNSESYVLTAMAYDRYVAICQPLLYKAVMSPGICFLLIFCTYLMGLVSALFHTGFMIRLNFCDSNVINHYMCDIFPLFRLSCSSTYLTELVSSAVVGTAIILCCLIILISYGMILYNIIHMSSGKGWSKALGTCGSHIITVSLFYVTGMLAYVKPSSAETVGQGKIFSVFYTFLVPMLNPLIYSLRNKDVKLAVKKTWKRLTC
How it was run: as §1

[8] = target: T8, UniProt Q3KPB0
T8 sequence (whole entry): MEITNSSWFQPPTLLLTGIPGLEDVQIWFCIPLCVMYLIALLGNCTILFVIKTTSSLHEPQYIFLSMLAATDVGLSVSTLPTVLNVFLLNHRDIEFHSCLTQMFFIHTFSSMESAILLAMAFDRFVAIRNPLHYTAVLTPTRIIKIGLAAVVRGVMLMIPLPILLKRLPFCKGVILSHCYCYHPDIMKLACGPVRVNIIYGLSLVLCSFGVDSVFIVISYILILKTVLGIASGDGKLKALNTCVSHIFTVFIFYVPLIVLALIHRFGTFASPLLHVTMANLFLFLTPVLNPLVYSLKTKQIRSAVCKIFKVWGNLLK
How it was run: as §1

[9] = target: T9, UniProt Q3U0P3
T9 sequence (whole entry): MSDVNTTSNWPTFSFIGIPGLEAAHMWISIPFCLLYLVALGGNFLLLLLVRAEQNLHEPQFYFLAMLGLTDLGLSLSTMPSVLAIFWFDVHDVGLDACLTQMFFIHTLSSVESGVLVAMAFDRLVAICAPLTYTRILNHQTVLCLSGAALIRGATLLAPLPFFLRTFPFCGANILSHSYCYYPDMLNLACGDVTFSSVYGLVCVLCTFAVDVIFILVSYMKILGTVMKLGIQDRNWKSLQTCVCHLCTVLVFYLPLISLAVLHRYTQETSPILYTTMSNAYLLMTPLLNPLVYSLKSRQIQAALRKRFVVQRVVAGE
How it was run: as §1

[10] = target: T10, UniProt Q7TQU8
T10 sequence (whole entry): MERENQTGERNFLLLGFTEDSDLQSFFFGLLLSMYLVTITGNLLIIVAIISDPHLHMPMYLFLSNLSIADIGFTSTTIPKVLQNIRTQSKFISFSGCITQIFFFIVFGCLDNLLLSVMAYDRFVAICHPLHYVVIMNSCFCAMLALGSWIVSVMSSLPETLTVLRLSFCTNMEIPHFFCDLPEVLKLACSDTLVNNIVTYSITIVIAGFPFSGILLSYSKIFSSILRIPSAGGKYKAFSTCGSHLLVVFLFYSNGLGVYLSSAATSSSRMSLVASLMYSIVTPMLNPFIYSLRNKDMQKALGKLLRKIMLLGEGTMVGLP
How it was run: as §1

[11] = target: T11, UniProt Q7TR79
T11 sequence (whole entry): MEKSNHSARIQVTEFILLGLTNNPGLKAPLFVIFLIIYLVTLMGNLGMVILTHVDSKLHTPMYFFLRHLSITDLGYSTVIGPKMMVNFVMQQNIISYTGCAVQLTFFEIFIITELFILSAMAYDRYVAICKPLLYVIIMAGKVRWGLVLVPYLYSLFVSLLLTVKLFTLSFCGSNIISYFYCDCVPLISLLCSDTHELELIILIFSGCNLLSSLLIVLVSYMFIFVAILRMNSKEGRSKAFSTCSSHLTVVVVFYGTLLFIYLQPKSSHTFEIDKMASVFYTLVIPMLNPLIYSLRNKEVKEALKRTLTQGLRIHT
How it was run: as §1

[12] = target: T12, UniProt E9Q9Z6
T12 sequence (whole entry): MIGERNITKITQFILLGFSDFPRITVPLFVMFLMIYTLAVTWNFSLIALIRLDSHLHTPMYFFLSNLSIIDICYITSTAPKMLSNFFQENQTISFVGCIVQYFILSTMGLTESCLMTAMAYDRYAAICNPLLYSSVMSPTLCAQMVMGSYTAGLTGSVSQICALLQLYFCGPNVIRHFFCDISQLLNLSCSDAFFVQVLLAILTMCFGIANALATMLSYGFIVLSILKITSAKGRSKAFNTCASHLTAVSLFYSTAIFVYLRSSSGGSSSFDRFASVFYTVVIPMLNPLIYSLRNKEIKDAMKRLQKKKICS
How it was run: as §1

Measured: odorant receptor agonist call

Cc1ccc(OC(=O)Cc2ccccc2)cc1
not listed: [12]
inactive: all other assays above

CSSC
not listed: [12]
inactive: all other assays above

Oc1ccccc1Br
not listed: [12]
inactive: all other assays above

CC(=O)c1cc2c(cc1C)C(C)(C)C(C)CC2(C)C (stereo not given)
active: [12]

CCCCCCC(Br)C(=O)O (stereo not given)
not listed: [12]
inactive: all other assays above
